From ChEMBL document CHEMBL1155167, “Fluoroquinolone resistance in atypical pneumococci and oral streptococci: evidence of horizontal gene transfer of fluoroquinolone resistance determinants from Streptococcus pneumoniae” (2007)

Tests used:
Format in all cases: functional
Streptococcus oralis [1] = assay: Antimicrobial activity against Streptococcus oralis ATCC 10557 with gyrA Ser114Gly, and parC Ser52Gly, Asn91Asp mutation by broth dilution method
Procedure, shortened: (§1)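 Ciprofloxacin and levofloxacin MICs were determined by broth dilution following CLSI (formerly NCCLS) guidance. S. pneumoniae ATCC 6303 and ATCC 49619 served as control strains. Reference strains were S. mitis ATCC 49456 and S. oralis ATCC 10557. The clinical isolates came from patients at a Hong Kong teaching hospital.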

Streptococcus oralis [2] = assay: Antimicrobial activity against Streptococcus oralis HK575 with gyrA Ser114Gly, Leu155Val and parC Ser52Gly, Asn91Asp, Pro140Ser mutation by broth dilution method; procedure, shortened: as §1
Streptococcus oralis [3] = assay: Antimicrobial activity against Streptococcus oralis HK232 with gyrA Ser114Gly, and parC Ser52Gly, Asn91Asp mutation by broth dilution method; procedure, shortened: as §1
Streptococcus oralis [4] = assay: Antimicrobial activity against Streptococcus oralis HK417 with gyrA Ser114Gly, and parC Ser52Gly, Asn91Asp mutation by broth dilution method; procedure, shortened: as §1
Streptococcus oralis [5] = assay: Antimicrobial activity against Streptococcus oralis HK496 with gyrA Ser114Gly, and parC Ser52Gly, Asn91Asp mutation by broth dilution method; procedure, shortened: as §1
Streptococcus oralis [6] = assay: Antimicrobial activity against Streptococcus oralis HK553 with gyrA Ser114Gly, and parC Ser52Gly, Asn91Asp mutation by broth dilution method; procedure, shortened: as §1
Streptococcus oralis [7] = assay: Antimicrobial activity against Streptococcus oralis HK62 with gyrA Ser114Gly, and parC Ser52Gly, Asn91Asp mutation by broth dilution method; procedure, shortened: as §1
Streptococcus oralis [8] = assay: Antimicrobial activity against Streptococcus oralis HK122 with gyrA Ser114Gly, and parC Ser52Gly, Asn91Asp mutation by broth dilution method; procedure, shortened: as §1
Streptococcus oralis [9] = assay: Antimicrobial activity against Streptococcus oralis HK123 with gyrA Ser114Gly, and parC Ser52Gly, Asn91Asp mutation by broth dilution method; procedure, shortened: as §1
Streptococcus oralis [10] = assay: Antimicrobial activity against Streptococcus oralis HK271 with gyrA Ser114Gly, and parC Ser52Gly, Asn91Asp mutation by broth dilution method; procedure, shortened: as §1
Streptococcus oralis [11] = assay: Antimicrobial activity against Streptococcus oralis HK300 with gyrA Ser114Gly, and parC Ser52Gly, Asn91Asp mutation by broth dilution method; procedure, shortened: as §1
Streptococcus oralis [12] = assay: Antimicrobial activity against Streptococcus oralis HK312 with gyrA Ser114Gly, and parC Ser52Gly, Asn91Asp mutation by broth dilution method; procedure, shortened: as §1
Streptococcus oralis [13] = assay: Antimicrobial activity against Streptococcus oralis HK51with gyrA Ser114Gly, and parC Ser52Gly, Asn91Asp mutation by broth dilution method; procedure, shortened: as §1
Streptococcus oralis [14] = assay: Antimicrobial activity against Streptococcus oralis HK299 with gyrA Ser114Gly, and parC Ser52Gly, Asn91Asp mutation by broth dilution method; procedure, shortened: as §1
Streptococcus oralis [15] = assay: Antimicrobial activity against Streptococcus oralis HK579 with gyrA Ser114Gly, and parC Ser52Gly, Asn91Asp mutation by broth dilution method; procedure, shortened: as §1
Streptococcus oralis [16] = assay: Antimicrobial activity against Streptococcus oralis HK587 with gyrA Ser114Gly, and parC Ser52Gly, Asn91Asp mutation by broth dilution method; procedure, shortened: as §1
Streptococcus oralis [17] = assay: Antimicrobial activity against Streptococcus oralis HK386 with gyrA Ser114Gly, and parC Ser52Gly, Asn91Asp mutation by broth dilution method; procedure, shortened: as §1
Streptococcus oralis [18] = assay: Antimicrobial activity against Streptococcus oralis HK619 with gyrA Ser114Gly, and parC Ser52Gly, Asn91Asp mutation by broth dilution method; procedure, shortened: as §1
Streptococcus oralis [19] = assay: Antimicrobial activity against Streptococcus oralis HK574 with gyrA Ser114Gly, Leu155Val, gyrB Ile385Val, Met483Thr, Ser494Thr and parC Ser52Gly, Asn91Asp mutation by broth dilution method; procedure, shortened: as §1
Streptococcus oralis [20] = assay: Antimicrobial activity against Streptococcus oralis HK816 with gyrA Ser81Leu, Ser114Gly and parC Ser52Gly, Ser79Tyr, Asn91Asp mutation by broth dilution method; procedure, shortened: as §1
Streptococcus oralis [21] = assay: Antimicrobial activity against Streptococcus oralis HK754 with gyrA Ser81Leu, Ser114Gly, gyrB Ser494Thr, parC Ser52Gly, Asp83Tyr, Asn91Asp and parE Arg447Ser mutation by broth dilution method; procedure, shortened: as §1
Streptococcus mitis [22] = assay: Antimicrobial activity against Streptococcus mitis ATCC 49456 with gyrA Ser114Gly, and parC Ser52Gly, Asn91Asp, Glu135Asp mutation by broth dilution method; procedure, shortened: as §1
Streptococcus mitis [23] = assay: Antimicrobial activity against Streptococcus mitis HK260 with gyrA Ser114Gly, and parC Ser52Gly, Asn91Asp mutation by broth dilution method; procedure, shortened: as §1
Streptococcus mitis [24] = assay: Antimicrobial activity against Streptococcus mitis HK141 with gyrA Ser114Gly, and parC Ser52Gly, Asn91Asp mutation by broth dilution method; procedure, shortened: as §1
Streptococcus mitis [25] = assay: Antimicrobial activity against Streptococcus mitis HK188 with gyrA Ser114Gly, and parC Ser52Gly, Asn91Asp, Glu135Asp mutation by broth dilution method; procedure, shortened: as §1
Streptococcus mitis [26] = assay: Antimicrobial activity against Streptococcus mitis HK651 with gyrA Ser114Gly, and parC Ser52Gly, Asn91Asp mutation by broth dilution method; procedure, shortened: as §1
Streptococcus mitis [27] = assay: Antimicrobial activity against Streptococcus mitis HK137453 with gyrA Ser114Gly, and parC Ser52Gly, Asn91Asp mutation by broth dilution method; procedure, shortened: as §1
Streptococcus mitis [28] = assay: Antimicrobial activity against Streptococcus mitis HK680 with gyrA Ser114Gly, and parC Ser52Gly, Asn91Asp mutation by broth dilution method; procedure, shortened: as §1
Streptococcus mitis [29] = assay: Antimicrobial activity against Streptococcus mitis HK125807 with gyrA Ser114Gly, and parC Ser52Gly, Asn91Asp mutation by broth dilution method; procedure, shortened: as §1
Streptococcus mitis [30] = assay: Antimicrobial activity against Streptococcus mitis HK467 with gyrA Ser114Gly, Leu155Val and parC Ser52Gly, Asn91Asp, mutation by broth dilution method; procedure, shortened: as §1
Streptococcus mitis [31] = assay: Antimicrobial activity against Streptococcus mitis HK666 with gyrA Ser114Gly, and parC Ser52Gly, Asn91Asp, Glu135Asp mutation by broth dilution method; procedure, shortened: as §1
Streptococcus mitis [32] = assay: Antimicrobial activity against Streptococcus mitis HK135786 with gyrA Ser114Gly, and parC Ser52Gly, Asn91Asp mutation by broth dilution method; procedure, shortened: as §1
Streptococcus mitis [33] = assay: Antimicrobial activity against Streptococcus mitis HK29 with gyrA Ser114Gly, and parC Ser52Gly, Asn91Asp mutation by broth dilution method; procedure, shortened: as §1
Streptococcus mitis [34] = assay: Antimicrobial activity against Streptococcus mitis HK677 with gyrA Ser81Leu, Ser114Gly, gyrB Ser494Thr, parC Ser52Gly, Asp83Tyr, Asn91Asp and parE Arg447Ser mutation by broth dilution method; procedure, shortened: as §1
Streptococcus viridans [35] = assay: Antimicrobial activity against Viridans streptococcus L2 with gyrA Ser114Gly, gyrB Ser494Thr and parC Ser52Gly, Asn91Asp mutation by broth dilution method; procedure, shortened: as §1
Streptococcus viridans [36] = assay: Antimicrobial activity against Viridans streptococcus L7 with gyrA Ser114Gly, gyrB Ser494Thr and parC Ser52Gly, Asn91Asp mutation by broth dilution method; procedure, shortened: as §1
Streptococcus viridans [37] = assay: Antimicrobial activity against Viridans streptococcus L16 with gyrA Ser114Gly, gyrB Ser494Thr and parC Ser52Gly, Asn91Asp mutation by broth dilution method; procedure, shortened: as §1
Streptococcus viridans [38] = assay: Antimicrobial activity against Viridans streptococcus L17 with gyrA Ser114Gly, gyrB Ser494Thr and parC Ser52Gly, Asn91Asp mutation by broth dilution method; procedure, shortened: as §1
Streptococcus viridans [39] = assay: Antimicrobial activity against Viridans streptococcus L18 with gyrA Ser114Gly, Asp142Asn, gyrB Ser494Thr and parE Ile460Val mutation by broth dilution method; procedure, shortened: as §1
Streptococcus viridans [40] = assay: Antimicrobial activity against Viridans streptococcus L19 with gyrA Ser114Gly, gyrB Ser494Thr, parC Ser52Gly, Asn91Asp and parE Ile460Val mutation by broth dilution method; procedure, shortened: as §1
Streptococcus viridans [41] = assay: Antimicrobial activity against Viridans streptococcus L20 with gyrB Ser494Thr, parC Ser52Gly and Asn91Asp mutation by broth dilution method; procedure, shortened: as §1
Streptococcus viridans [42] = assay: Antimicrobial activity against Viridans streptococcus L21 with gyrB Ser494Thr and parC Lys137Asn mutation by broth dilution method; procedure, shortened: as §1
Streptococcus viridans [43] = assay: Antimicrobial activity against Viridans streptococcus L26 gyrA Ser81Phe and parC Lys137Asn mutation by broth dilution method; procedure, shortened: as §1

Question: How did the MIC (Streptococcus oralis [1]) turn out when `C[C@H]1COc2c(N3CCN(C)CC3)c(F)cc3c(=O)c(C(=O)O)cn1c23.C[C@H]1COc2c(N3CCN(C)CC3)c(F)cc3c(=O)c(C(=O)O)cn1c23.O` [LEVOFLOXACIN] was run?
Answer: 1 µg/mL

Question: And the MIC (Streptococcus oralis [2])?
Answer: 1 µg/mL

Question: And the MIC (Streptococcus oralis [3])?
Answer: 1 µg/mL

Question: And the MIC (Streptococcus oralis [4])?
Answer: 1 µg/mL

Question: And the MIC (Streptococcus oralis [5])?
Answer: 1 µg/mL

Question: And the MIC (Streptococcus oralis [6])?
Answer: 1 µg/mL

Question: What about the MIC (Streptococcus oralis [7]) of the same compound?
Answer: 1 µg/mL

Question: What about the MIC (Streptococcus oralis [8]) of the same compound?
Answer: 1 µg/mL

Question: What about the MIC (Streptococcus oralis [9]) of the same compound?
Answer: 1 µg/mL

Question: What about the MIC (Streptococcus oralis [10]) of the same compound?
Answer: 1 µg/mL

Question: What about the MIC (Streptococcus oralis [11]) of the same compound?
Answer: 1 µg/mL

Question: And the MIC (Streptococcus oralis [12])?
Answer: 1 µg/mL

Question: And the MIC (Streptococcus oralis [13])?
Answer: 2 µg/mL

Question: What about the MIC (Streptococcus oralis [14]) of the same compound?
Answer: 2 µg/mL

Question: And the MIC (Streptococcus oralis [15])?
Answer: 2 µg/mL

Question: And the MIC (Streptococcus oralis [16])?
Answer: 2 µg/mL

Question: What about the MIC (Streptococcus oralis [17]) of the same compound?
Answer: 2 µg/mL

Question: What about the MIC (Streptococcus oralis [18]) of the same compound?
Answer: 2 µg/mL

Question: What about the MIC (Streptococcus oralis [19]) of the same compound?
Answer: 2 µg/mL

Question: What about the MIC (Streptococcus oralis [20]) of the same compound?
Answer: 32 µg/mL

Question: What about the MIC (Streptococcus oralis [21]) of the same compound?
Answer: ≥ 32 µg/mL

Question: What about the MIC (Streptococcus mitis [22]) of the same compound?
Answer: 1 µg/mL

Question: And the MIC (Streptococcus mitis [23])?
Answer: < 0.25 µg/mL

Question: And the MIC (Streptococcus mitis [24])?
Answer: 0.5 µg/mL

Question: What about the MIC (Streptococcus mitis [25]) of the same compound?
Answer: 0.5 µg/mL

Question: What about the MIC (Streptococcus mitis [26]) of the same compound?
Answer: 0.5 µg/mL

Question: What about the MIC (Streptococcus mitis [27]) of the same compound?
Answer: 1 µg/mL

Question: What about the MIC (Streptococcus mitis [28]) of the same compound?
Answer: 1 µg/mL

Question: What about the MIC (Streptococcus mitis [29]) of the same compound?
Answer: 1 µg/mL

Question: And the MIC (Streptococcus mitis [30])?
Answer: 1 µg/mL

Question: What about the MIC (Streptococcus mitis [31]) of the same compound?
Answer: 2 µg/mL

Question: What about the MIC (Streptococcus mitis [32]) of the same compound?
Answer: 1 µg/mL

Question: What about the MIC (Streptococcus mitis [33]) of the same compound?
Answer: 2 µg/mL

Question: What about the MIC (Streptococcus mitis [34]) of the same compound?
Answer: ≥ 32 µg/mL

Question: And the MIC (Streptococcus viridans [35])?
Answer: 2 µg/mL

Question: What about the MIC (Streptococcus viridans [36]) of the same compound?
Answer: 2 µg/mL

Question: What about the MIC (Streptococcus viridans [37]) of the same compound?
Answer: 1 µg/mL

Question: What about the MIC (Streptococcus viridans [38]) of the same compound?
Answer: 1 µg/mL

Question: And the MIC (Streptococcus viridans [39])?
Answer: 2 µg/mL

Question: And the MIC (Streptococcus viridans [40])?
Answer: 2 µg/mL

Question: What about the MIC (Streptococcus viridans [41]) of the same compound?
Answer: 2 µg/mL

Question: What about the MIC (Streptococcus viridans [42]) of the same compound?
Answer: 2 µg/mL

Question: And the MIC (Streptococcus viridans [43])?
Answer: 16 µg/mL
